From ChEMBL document CHEMBL4431362, “Identification of small molecule inhibitors of botulinum neurotoxin serotype E via footprint similarity” (Bioorg Med Chem, 2016) come the findings set out here.

Test [1] deals with T1, Botulinum neurotoxin type E (Clostridium botulinum) (UniProt Q00496).
T1 sequence (whole entry): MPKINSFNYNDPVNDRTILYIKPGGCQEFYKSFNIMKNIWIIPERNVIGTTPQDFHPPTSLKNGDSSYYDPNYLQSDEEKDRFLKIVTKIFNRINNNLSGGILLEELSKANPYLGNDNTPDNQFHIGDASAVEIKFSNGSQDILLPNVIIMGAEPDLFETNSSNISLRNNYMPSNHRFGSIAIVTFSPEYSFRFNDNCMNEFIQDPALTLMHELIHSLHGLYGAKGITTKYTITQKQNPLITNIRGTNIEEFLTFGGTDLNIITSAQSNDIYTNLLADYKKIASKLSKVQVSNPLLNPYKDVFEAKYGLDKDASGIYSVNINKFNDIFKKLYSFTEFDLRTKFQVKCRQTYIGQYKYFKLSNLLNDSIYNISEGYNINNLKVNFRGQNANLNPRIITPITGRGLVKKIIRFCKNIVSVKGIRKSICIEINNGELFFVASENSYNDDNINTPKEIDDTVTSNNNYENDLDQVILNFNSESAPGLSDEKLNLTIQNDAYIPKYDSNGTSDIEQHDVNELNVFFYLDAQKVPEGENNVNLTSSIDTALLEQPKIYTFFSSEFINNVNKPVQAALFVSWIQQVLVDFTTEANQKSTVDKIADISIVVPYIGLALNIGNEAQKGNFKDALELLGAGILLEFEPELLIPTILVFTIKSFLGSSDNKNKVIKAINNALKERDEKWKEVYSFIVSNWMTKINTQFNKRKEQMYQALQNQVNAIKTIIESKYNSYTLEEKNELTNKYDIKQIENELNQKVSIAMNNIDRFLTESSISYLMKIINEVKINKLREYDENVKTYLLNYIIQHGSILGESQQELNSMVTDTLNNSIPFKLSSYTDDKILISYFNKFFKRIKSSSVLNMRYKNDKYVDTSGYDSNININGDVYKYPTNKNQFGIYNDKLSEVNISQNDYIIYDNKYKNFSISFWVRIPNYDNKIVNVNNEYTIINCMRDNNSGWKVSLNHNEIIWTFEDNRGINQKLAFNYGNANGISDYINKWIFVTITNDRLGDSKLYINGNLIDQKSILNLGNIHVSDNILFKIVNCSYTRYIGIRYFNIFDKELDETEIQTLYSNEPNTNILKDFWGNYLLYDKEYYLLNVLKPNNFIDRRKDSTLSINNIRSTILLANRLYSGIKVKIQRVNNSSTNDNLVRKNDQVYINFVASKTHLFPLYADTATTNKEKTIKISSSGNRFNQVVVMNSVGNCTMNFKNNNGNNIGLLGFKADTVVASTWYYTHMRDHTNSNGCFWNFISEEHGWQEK
Nature of the test: Inhibition of Clostridium botulinum BoNT/E light chain-mediated SNAP-25 cleavage assessed as reduction in residual activity using SNAP-Etide as substrate at 100 uM after 15 mins by micro plate reader method. The method in brief: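 Compound was preincubated 15 min with 2.5 nM BoNT/E light chain in 20 mM Hepes pH 7.4 with 2 mM DTT (final DMSO ≤1%). Reaction was started with 10 µM SNAP-Etide at 37°C and read as fluorescence (ex 320/em 420 nm). Percent inhibition = [1 − (test initial velocity ÷ mean initial velocity of two DMSO controls)] × 100.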

The target of test [2] is T1, Botulinum neurotoxin type E (Clostridium botulinum). Nature of the test: (§1) Inhibition of Clostridium botulinum BoNT/E light chain using GFP-tagged VAMP2/SNAP-25 (Ala128 to Gly206 residues) as substrate after 15 mins by GFP based micro plate reader method. The method in brief:
(§2)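 Recombinant BoNT/E light chain (25 nM) in 20 mM Hepes pH 7.4 with 2 mM DTT, preincubated 15 min with compound, then added to streptavidin plates carrying an immobilised biotinylated AviTag–VAMP2/SNAP-25–GFP substrate. GFP release was followed at 37°C (ex 460/em 506 nm). Triplicates over a range of concentrations; IC50 came from a sigmoid fit with Hill slope fixed at 1. The ratio uses the reference inhibitor run under the same conditions.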

Test [3] addresses T2, Botulinum neurotoxin type A (Clostridium botulinum, UniProt P0DPI0). Briefly: Inhibition of protease activity of Clostridium botulinum BoNT/A using N(K)-acetyl)-SNKTRIDEANQRATKML-carboxamide as substrate.
For test [4], the target named is T3, Botulinum neurotoxin type E (Clostridium botulinum, UniProt Q00496).
T3 sequence (Q00496 whole entry): T1 sequence (whole entry)
The test is described as §1. The method in brief: as §2

The target of test [5] is T1, Botulinum neurotoxin type E (Clostridium botulinum). Briefly: Potency index, ratio of IC50 for NSC-77053 to IC50 for test compound for inhibition of Clostridium botulinum BoNT/E light chain using GFP-tagged VAMP2/SNAP-25 (Ala128 to Gly206 residues) as substrate after 15 mins by GFP based micro plate reader method. The method in brief: as §2
For test [6] the target is unchanged. Briefly: Inhibition of Clostridium botulinum BoNT/E light chain using GFP-tagged VAMP2/SNAP-25 (Ala128 to Gly206 residues) as substrate at 25 uM after 15 mins by GFP based micro plate reader method. The method in brief:
(§3)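 Immobilised biotinylated AviTag–VAMP2/SNAP-25(Ala128–Gly206)–GFP substrate on streptavidin plates. BoNT/E light chain (25 nM) in 20 mM Hepes pH 7.4 with 2 mM DTT was preincubated 15 min with compound before addition to the wells. Liberated GFP was read at 37°C (ex 460/em 506 nm). Percent inhibition at a single concentration, run in triplicate.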

The target is the same in test [7]. Briefly: Inhibition of Clostridium botulinum BoNT/E light chain using GFP-tagged VAMP2/SNAP-25 (Ala128 to Gly206 residues) as substrate at 100 uM after 15 mins by GFP based micro plate reader method. The method in brief:
as §3

For test [8] the target is unchanged. Nature of the test: Inhibition of Clostridium botulinum BoNT/E light chain using GFP-tagged VAMP2/SNAP-25 (Ala128 to Gly206 residues) as substrate at 12.5 uM after 15 mins by GFP based micro plate reader method. The method in brief:
as §3

The target in test [9] is T2, Botulinum neurotoxin type A. Briefly: Inhibition of Clostridium botulinum BoNT/A light chain.
Test [10] shares this target. Nature of the test: Inhibition of protease activity of Clostridium botulinum BoNT/A using SNAP-25 as substrate by FRET analysis.

Calls of active or inactive are those of the source. The calls are words filed in the database; no cut-off is given here. Square brackets hold non-standard residues; d marks the D form. Peptide text beside a SMILES is read from it. * marks the point of attachment. ξ: configuration not given here. Dnp = O=[N+]([O-])c1ccc(*)c([N+](=O)[O-])c1; ξDab = NCCC(N)C(=O)O

T2 sequence (P0DPI0 2-448 limits assumed): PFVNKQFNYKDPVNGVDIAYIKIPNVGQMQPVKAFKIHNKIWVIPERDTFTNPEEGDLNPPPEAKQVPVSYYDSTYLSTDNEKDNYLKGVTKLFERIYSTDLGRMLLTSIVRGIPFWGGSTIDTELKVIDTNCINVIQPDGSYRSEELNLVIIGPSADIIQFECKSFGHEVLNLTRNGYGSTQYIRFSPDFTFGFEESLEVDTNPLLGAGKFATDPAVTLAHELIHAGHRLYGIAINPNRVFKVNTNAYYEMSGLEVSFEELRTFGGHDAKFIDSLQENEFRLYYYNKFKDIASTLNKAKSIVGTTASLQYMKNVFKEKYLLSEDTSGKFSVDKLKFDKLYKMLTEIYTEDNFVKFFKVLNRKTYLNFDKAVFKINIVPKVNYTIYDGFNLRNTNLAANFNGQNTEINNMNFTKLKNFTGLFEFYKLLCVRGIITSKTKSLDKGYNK

Consider `CC(=O)N/C(=C\c1c[nH]c2ccccc12)C(=O)N[C@@H](Cc1c[nH]c2ccccc12)C(=O)O` (stereo in doubt), for which the inhibition in [1] came to 52%. Besides, in test [2], the inhibition result was “inactive”.
Regarding `CCOc1ccc(NC(=O)CSc2nccn2-c2cccc(C(=O)Nc3ccccc3)c2)cc1`, the inhibition in test [1] came to 40%. Besides, the inhibition entry in test [2] was “inactive”.
The compound H-CRATKML-OH returned an inhibitory constant (Ki) in test [3] of 2 µM.
The compound `CC[C@H](C)[C@H](NS(=O)(=O)c1ccc2oc(=O)n(C)c2c1)C(=O)Nc1cccc(C)c1C` registered an IC50 in test [4] of 16 µM.
Turning to `Cc1cccc(NC(=O)[C@@H](CC(C)C)NS(=O)(=O)c2ccc3oc(=O)n(C)c3c2)c1C`, in [5], the Ratio IC50 was determined as 3. The inhibition in [6] is 58%; in test [7], 84%; in test [1] it was 71%; in test [8], 46.5%. In test [4], the IC50 was 14.2 µM.
For `Cc1cc(C)cc(N(CC(=O)Nc2ccc(C(F)(F)F)cc2)S(=O)(=O)c2c(C)nc(O)nc2O)c1`, the inhibition in [1] is 42%. Moreover, the inhibition entry in test [2] was “inactive”.
Consider `COc1ccc(CNC(=O)C(=O)N[C@@H](C)[C@H](c2cccs2)N2CCN(Cc3ccccc3)CC2)cc1`, for which, in test [1], the inhibition is 47%. Also, the inhibition entry in test [2] is “inactive”.
In [3], `CSCC[C@H](NC(=O)C(CCN)NC(=O)[C@@H](NC(=O)[C@H](Cc1c[nH]c2ccccc12)NC(=O)[C@H](CCCNC(=N)N)NC(=O)C(N)CCNc1ccc([N+](=O)[O-])cc1[N+](=O)[O-])[C@@H](C)O)C(=O)N[C@@H](CC(C)C)C(=O)O` (stereo partly specified) (H-[ξDab](Dnp)RWT[ξDab]ML-OH) yielded a Ki of 0.041 µM.
In test [9], `N=C(N)NCCC[C@H](NC(=O)[C@@H](N)CCCNC(=N)N)C(=O)NCC(=O)N[C@@H](Cc1ccccc1)C(=O)O` (H-RRGF-OH) yielded an IC50 of 0.9 µM.
For the compound `CC(=O)c1cccc(NC(=O)CSc2nnc(SCC(=O)Nc3cccc(C(C)=O)c3)s2)c1`, the inhibition in test [1] came out at 31%. Moreover, in [2], the inhibition entry was “inactive”.
For `CCOc1ccc(OCC)c(NC(=O)CSc2cc(N3CCC(C(=O)NC4CC4)CC3)ncn2)c1`, the inhibition in test [1] came to 25%. Moreover, in test [2], the inhibition entry is “inactive”.
The compound `O=C(/C=C/c1ccc(Cl)cc1)NO` registered a concentration for half-maximal inhibition (IC50) in test [10] of 15 µM.
For the compound `O=C(O)c1ccccc1C(=O)c1ccc2c(c1)Cc1ccccc1-2`, in test [4], the IC50 is 48.5 µM.
In the case of `Cc1ccc(NC(=O)N2CC(=O)N(CC(=O)NC[C@H]3CCCO3)c3ccccc32)cc1`, the inhibition in test [1] was 33%. Also, the inhibition result in test [2] is “inactive”.
As to `COc1ccc(N(CC(=O)Nc2ccc(F)c(Cl)c2)S(=O)(=O)c2c(C)[nH]c(=O)[nH]c2=O)cc1`, the inhibition in [1] was determined as 41%. Further, the inhibition result in test [2] was “inactive”.
Turning to `Cc1cccc(NC(=O)[C@H](CC(C)C)NS(=O)(=O)c2ccc3oc(=O)n(C)c3c2)c1C`, the values for the inhibition in test [6], in test [7] and in test [8] were 62.5%, 77.5% and 52%, respectively.

By inhibition is commonly meant the drop in the measured response relative to a control, in per cent. Usually Ki stands for a dissociation constant, usually derived from enzyme kinetics or from competition with a known ligand. One may read the IC50 as the concentration that inhibits the measured activity by half.
